Reference: PMC4505548 (Organic & biomolecular chemistry, 2008)

Biological target: Neisseria meningitidis CSS (NmCSS), CMP-sialic acid synthetase (Neisseria meningitidis, UniProt P0A0Z8)
Assay: capillary electrophoresis UV assay of CMP-Neu5Ac formation
Type: biochemical
Settings: 1000 µM; 1 mM CTP, 1 mM Neu5Ac, 20 mM MgCl2, Tris-HCl pH 8.5, 37 °C, 15 min
How it was run: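 Purified recombinant NmCSS (1.25 ng) in 200 mM Tris-HCl pH 8.5 with CTP, Neu5Ac and MgCl2, reacted with test compound at 1 mM for 15 min at 37 °C. Stopped with 10% SDS on ice (final 1% SDS). CMP-Neu5Ac measured by capillary electrophoresis with UV detection. Percent conversion calculated from a UV response standard curve of CTP and CMP-Neu5Ac.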

Chain of Neisseria meningitidis CSS (NmCSS), CMP-sialic acid synthetase (P0A0Z8 whole entry): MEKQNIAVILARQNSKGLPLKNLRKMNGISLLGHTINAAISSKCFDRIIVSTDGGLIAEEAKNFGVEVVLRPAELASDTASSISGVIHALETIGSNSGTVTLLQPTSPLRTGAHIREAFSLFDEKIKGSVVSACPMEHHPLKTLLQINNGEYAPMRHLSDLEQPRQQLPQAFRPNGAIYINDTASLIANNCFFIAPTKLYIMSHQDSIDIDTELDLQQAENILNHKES

Substance | % Inhibition [%]
Saturated sulfo-CDP [compound 12] | 55 ± 4
Saturated sulfo-UDP [compound 22] | 35 ± 2
Sulfo-CDP [compound 5] | 47 ± 2
Sulfo-CTP [compound 4] | 39 ± 2
Sulfo-UTP [compound 19] | 33 ± 5
